According to ChEMBL document CHEMBL3526146, “In vitro and in vivo metabolism and pharmacokinetics of BMS-562086, a potent and orally bioavailable corticotropin-releasing factor-1 receptor antagonist” (Drug Metab Dispos, 2012):

What was measured:
[1] = Drug metabolism in rat hepatocytes assessed as DPH-124921 metabolite level at 25 uM after 3 hrs by LC-MS/MS analysis; type: ADME, cell-based, Hepatocyte
In short: (§1)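 Hepatocytes checked for viability by trypan blue exclusion, then diluted in Krebs-Henseleit buffer to 1.0 × 10^6 cells/ml. Incubated in duplicate with 25 µM compound at 37°C for 3 h on an orbital shaker (80 rpm) under 95/5 O2/CO2. Negative control had no cells. Stopped with ice-cold acetonitrile, sonicated, centrifuged; supernatant analysed by LC/MS/MS.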

[2] = Drug metabolism in cynomolgus monkey cryopreserved hepatocytes assessed as DPH-124921 metabolite level at 25 uM after 3 hrs by LC-MS/MS analysis; type: ADME, cell-based, Macaca fascicularis, Hepatocyte
In short: (§2)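 Mouse, rat, dog, monkey and human hepatocytes (trypan blue viability checked) at 1.0×10^6 cells/ml in Krebs-Henseleit buffer were incubated with 25 µM compound, in duplicate. Conditions were 37°C, 95/5 O2/CO2, orbital shaking, 3 h. 7-Ethoxycoumarin and 7-hydroxycoumarin (100 µM) served as positive controls, with a cell-free negative control. Reactions were quenched with ice-cold acetonitrile, then sonicated and centrifuged; supernatants were analysed by LC/MS/MS.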

[3] = Drug metabolism in human cryopreserved hepatocytes assessed as DPH-124921 metabolite level at 25 uM after 3 hrs by LC-MS/MS analysis; type: ADME, cell-based, Hepatocyte; in short: as §1
[4] = Drug metabolism in cynomolgus monkey cryopreserved hepatocytes assessed as BMS-572273 metabolite level at 25 uM after 3 hrs by LC-MS/MS analysis; type: ADME, cell-based, Macaca fascicularis, Hepatocyte; in short: as §2
[5] = Drug metabolism in mouse liver microsomes at 100 uM after 1 hr in presence of NADPH; type: ADME
In short: (§3)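 Liver microsomes (1 mg/ml protein) in 100 mM phosphate buffer with 100 µM test compound. Reaction started by adding NADPH (1 mM), then run at 37°C for 1 h in a shaking water bath, in duplicate. Controls lacked microsomal protein or NADPH; 7-ethoxycoumarin (100 µM) was the positive control. Metabolites identified by LC/MS/MS.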

Liver microsome [6] = assay: Drug metabolism in dog liver microsomes at 100 uM after 1 hr in presence of NADPH; type: ADME, Canis lupus familiaris; in short: as §3
[7] = Drug metabolism in cynomolgus monkey liver microsomes at 100 uM after 1 hr in presence of NADPH; type: ADME, Macaca fascicularis
In short: (§4)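 Mouse, rat, dog, monkey and human liver microsomes (1 mg/ml protein) were incubated with 100 µM compound in 100 mM phosphate buffer. Reactions were started with 1 mM NADPH and run 1 h at 37°C in duplicate. Controls lacked protein or NADPH, plus a 7-ethoxycoumarin (100 µM) positive control. Metabolites were identified by LC/MS/MS.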

Liver microsome [8] = assay: Drug metabolism in human liver microsomes at 100 uM after 1 hr in presence of NADPH; type: ADME; in short: as §3
[9] = Drug metabolism in mouse liver microsomes assessed as DPH-123554 metabolite level at 100 uM after 1 hr in presence of NADPH; type: ADME; in short: as §3
Liver microsome [10] = assay: Drug metabolism in rat liver microsomes assessed as DPH-123554 metabolite level at 100 uM after 1 hr in presence of NADPH; type: ADME; in short: as §3
Liver microsome [11] = assay: Drug metabolism in beagle dog liver microsomes assessed as DPH-123554 metabolite level at 100 uM after 1 hr in presence of NADPH; type: ADME, Canis lupus familiaris; in short: as §4
[12] = Drug metabolism in cynomolgus monkey liver microsomes assessed as DPH-123554 metabolite level at 100 uM after 1 hr in presence of NADPH; type: ADME, Macaca fascicularis; in short: as §4
Liver microsome [13] = assay: Drug metabolism in human liver microsomes assessed as DPH-123554 metabolite level at 100 uM after 1 hr in presence of NADPH; type: ADME; in short: as §3
[14] = Drug metabolism in mouse liver microsomes assessed as DPH-124921 metabolite level at 100 uM after 1 hr in presence of NADPH; type: ADME; in short: as §3
Liver microsome [15] = assay: Drug metabolism in rat liver microsomes assessed as DPH-124921 metabolite level at 100 uM after 1 hr in presence of NADPH; type: ADME; in short: as §3
Liver microsome [16] = assay: Drug metabolism in dog liver microsomes assessed as DPH-124921 metabolite level at 100 uM after 1 hr in presence of NADPH; type: ADME, Canis lupus familiaris; in short: as §4
[17] = Drug metabolism in mouse liver microsomes assessed as BMS-572273 metabolite level at 100 uM after 1 hr in presence of NADPH; type: ADME; in short: as §3
[18] = Drug metabolism in cynomolgus monkey liver microsomes assessed as BMS-572273 metabolite level at 100 uM after 1 hr in presence of NADPH; type: ADME, Macaca fascicularis; in short: as §4
Liver microsome [19] = assay: Drug metabolism in human liver microsomes assessed as BMS-572273 metabolite level at 100 uM after 1 hr in presence of NADPH; type: ADME; in short: as §3
Hepatocyte [20] = assay: Detection of compound level in rat hepatocytes treated with 25 uM of BMS-562086 after 3 hrs by LC-MS/MS analysis; type: ADME, cell-based; in short: as §2
[21] = Detection of compound level in cynomolgus monkey cryopreserved hepatocytes treated with 25 uM of BMS-562086 after 3 hrs by LC-MS/MS analysis; type: ADME, cell-based, Macaca fascicularis, Hepatocyte; in short: as §2
Hepatocyte [22] = assay: Detection of compound level in human cryopreserved hepatocytes treated with 25 uM of BMS-562086 after 3 hrs by LC-MS/MS analysis; type: ADME, cell-based; in short: as §2
[23] = Drug metabolism in mouse hepatocytes at 25 uM after 3 hrs by LC-MS/MS analysis; type: ADME, cell-based, Hepatocyte; in short: as §1
[24] = Drug metabolism in rat hepatocytes at 25 uM after 3 hrs by LC-MS/MS analysis; type: ADME, cell-based, Hepatocyte; in short: as §1
[25] = Drug metabolism in beagle dog hepatocytes at 25 uM after 3 hrs by LC-MS/MS analysis; type: ADME, cell-based, Canis lupus familiaris, Hepatocyte; in short: as §2
[26] = Drug metabolism in human cryopreserved hepatocytes at 25 uM after 3 hrs by LC-MS/MS analysis; type: ADME, cell-based, Hepatocyte; in short: as §1
[27] = Drug metabolism in mouse hepatocytes assessed as DPH-123554 metabolite level at 25 uM after 3 hrs by LC-MS/MS analysis; type: ADME, cell-based, Hepatocyte; in short: as §1
[28] = Drug metabolism in cynomolgus monkey cryopreserved hepatocytes assessed as DPH-123554 metabolite level at 25 uM after 3 hrs by LC-MS/MS analysis; type: ADME, cell-based, Macaca fascicularis, Hepatocyte; in short: as §2
[29] = Drug metabolism in mouse hepatocytes assessed as DPH-124921 metabolite level at 25 uM after 3 hrs by LC-MS/MS analysis; type: ADME, cell-based, Hepatocyte; in short: as §1
[30] = Detection of compound level in mouse liver microsomes treated with BMS-562086 by LC-MS/MS analysis
Liver microsome [31] = assay: Detection of compound level in rat liver microsomes treated with 100 uM of BMS-562086 after 1 hr by LC-MS/MS analysis
Liver microsome [32] = assay: Detection of compound level in human liver microsomes treated with 100 uM of BMS-562086 after 1 hr by LC-MS/MS analysis
Liver microsome [33] = assay: Detection of compound level in beagle dog liver microsomes treated with 100 uM of BMS-562086 after 1 hr by LC-MS/MS analysis
[34] = Detection of compound level in cynomolgus monkey liver microsomes treated with 100 uM of BMS-562086 after 1 hr by LC-MS/MS analysis

Drug metabolism [1]: metabolite_detected | Drug metabolism [2]: metabolite_detected | Drug metabolism [3]: metabolite_detected | Drug metabolism [4]: metabolite_detected | Drug metabolism [5]: metabolite_detected | Drug metabolism (Liver microsome [6]): metabolite_detected | Drug metabolism [7]: metabolite_detected | Drug metabolism (Liver microsome [8]): metabolite_detected | Drug metabolism [9]: metabolite_detected | Drug metabolism (Liver microsome [10]): metabolite_detected | Drug metabolism (Liver microsome [11]): metabolite_detected | Drug metabolism [12]: metabolite_detected | Drug metabolism (Liver microsome [13]): metabolite_detected | Drug metabolism [14]: metabolite_detected | Drug metabolism (Liver microsome [15]): metabolite_detected | Drug metabolism (Liver microsome [16]): metabolite_detected | Drug metabolism [17]: metabolite_detected | Drug metabolism [18]: metabolite_detected | Drug metabolism (Liver microsome [19]): metabolite_detected | Drug metabolism (Hepatocyte [20]): metabolite_detected | Drug metabolism [21]: metabolite_detected | Drug metabolism (Hepatocyte [22]): metabolite_detected | Drug metabolism [23]: metabolite_detected | Drug metabolism [24]: metabolite_detected | Drug metabolism [25]: metabolite_detected | Drug metabolism [26]: metabolite_detected | Drug metabolism [27]: metabolite_detected | Drug metabolism [28]: metabolite_detected | Drug metabolism [29]: metabolite_detected | Drug metabolism [30]: metabolite_detected | Drug metabolism (Liver microsome [31]): metabolite_detected | Drug metabolism (Liver microsome [32]): metabolite_detected | Drug metabolism (Liver microsome [33]): metabolite_detected | Drug metabolism [34]: metabolite_detected
SMILES: CC[C@@H](C)Nc1nc(C)nc2c(-c3ccc(OC)nc3C)c(C)nn12 [PEXACERFONT]
